The values that follow come from PMC6492960 (Oncoimmunology, 2019).

For assay [1], the system named is splenocytes of immunised HLA-DR4 transgenic mice. Description: Epitope mapping, HLA-DR4 transgenic mice. It is filed as cell-based, mouse. The following applies: Supplementary Figure 3.
Assay [2] deals with TCR α and β chain CDR3 of CD4+ CFSE^high and CFSE^low cells. Description: TCR α and β CDR3 repertoire diversity of sorted CD4+ CFSE high/low cells. The following applies: for Diversity Index (D50) TRA / Diversity Index (D50) TRB: day 10, non-normalised. The arrangement: species or system human. In short, it runs like this: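 CD25-depleted human PBMCs were labelled with 5µM CFSE for 5 min at room temperature and cultured at 1.5-2x10^6/ml with 10μg/ml citrullinated peptide or vehicle. On day 10 they were stained for CD4/CD8 and sorted into CD4+ CFSEhigh and CFSElow populations. RNA then went through RT-PCR, ARM-PCR with human TCR α/β primers, and NGS bulk sequencing. D50 is the percentage of clones accounting for the cumulative 50% of CDR3 counts.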

The subject of assay [3] is splenocytes of immunised HLA-DP4 transgenic mice (IFNγ). In kind it is cell-based, mouse. To be noted: anti-CD4 20 µg/ml, 15 min prior to peptide. The method, boiled down: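 HLA-A2.1/HLA-DP4/hCD4 transgenic mice (8–12 weeks) immunised s.c. at tail base on days 0, 7 and 14 with 25 µg peptide in PBS emulsified with CpG ODN 1826 and MPLA (5 µg each). Spleens taken day 20. Splenocytes (5 × 10^5/well) given anti-CD4 GK1.5 before 10µg/ml peptide; quadruplicate wells, 40 h, 37°C, 5% CO2. LPS positive control. Spots counted automatically.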

The next assay concerns HLA-DP4. To be noted: cited from earlier work.
The target of assay [4] is HLA-DP4 (HLA-DPA*0103 α chain / HLA-DPB*0401 β chain) (human). Description: ELISA.
The mark [5] stands for this setting: donor BD0011, CD4+ CFSE^High (non-proliferating).
Where [6] appears, read: donor BD0011, CD4+ CFSE^Low (proliferating).
The mark [7] stands for this setting: donor BD0008, CD4+ CFSE^High (non-proliferating).
Where [8] appears, read: donor BD0008, CD4+ CFSE^Low (proliferating).

Turning to “FSSLNL-cit-ETNLDSL [Vimentin 418-431 cit]”, in assay [1], the “shorter epitope mapping in HLA-DR4 transgenic mice” value (“shorter epitope mapping” for short) is “consistent with findings in the HLA-DR4 transgenic mice mapping shorter peptide sequences”.
Regarding “LPNFSSLNL-cit-ETNLDSLPL [Vimentin 415-433 cit]”, in assay [2] (setting [5]), the “Diversity Index (D50) TRA” value came to 9.9 and the “Diversity Index (D50) TRB” value amounted to 5.9. In addition, in assay [2] (setting [6]), the “Diversity Index (D50) TRA” value was 0.7 and the “Diversity Index (D50) TRB” value is recorded as 0.5. In addition, in assay [2] (donor BD0011, compared with non-proliferating CD4 population), the “TCR clonality of responding CD4 T cells” value was “a bias of TCR Vβ and Vα sequences among CD4+ proliferating cells (CFSE^low)”. Also, in assay [3], the “IFNγ ELISpot response in presence of CD4 blocking antibody” value (from here on “IFNγ ELISpot response in presence”) is “Responses were lost”.
Consider LQYM-cit-ADQAAGGLR [collagen II], for which the “binding to HLA-DP4 (literature)” value in the assay on HLA-DP4 is “not to bind to HLA-DP4”.
Turning to NQDFTN-cit-INKLKNS [fibrinogen], the “binding to HLA-DP4 (literature)” value in the assay with HLA-DP4 is “not to bind to HLA-DP4”.
As for “VIGMDVAASEFF-cit-SG [Enolase 241-255 cit]”, the “shorter epitope mapping” value in assay [1] is given as “consistent with findings in the HLA-DR4 transgenic mice mapping shorter peptide sequences”.
For “VIGMDVAASEFF-cit-SGKYDLD [Enolase 241-260 cit]”, the “IFNγ ELISpot response in presence” value in assay [3] is given as “Responses were lost”.
Turning to “cit-SYVTTST-cit-TYSLGS [Vimentin 28-42 cit]”, in assay [1], the “shorter epitope mapping” value was “consistent with findings in the HLA-DR4 transgenic mice mapping shorter peptide sequences”.
Turning to “cit-SYVTTST-cit-TYSLGSAL-cit-PSTS [Vimentin 28-49 cit]”, in assay [2] (setting [7]), the “Diversity Index (D50) TRA” value turned out to be 12.8 and the “Diversity Index (D50) TRB” value turned out to be 17. Also, in assay [2] (setting [8]), the “Diversity Index (D50) TRA” value was 0.4 and the “Diversity Index (D50) TRB” value is recorded as 0.2. Moreover, the “TCR clonality of responding CD4 T cells” value in assay [2] (donor BD0008, compared with non-proliferating CD4 population) is “a bias of TCR Vβ and Vα sequences among CD4+ proliferating cells (CFSE^low)”. Moreover, the “IFNγ ELISpot response in presence” value in assay [3] is given as “Responses were lost”.
In assay [4], “non-biotinylated Hepatitis B surface antigen aa 181–193 peptide” yielded a percent inhibition of the binding of the biotinylated Hepatitis B peptide of 50%.
